# Measured values of several laboratories.
# CASP3: Caspase-3 (CASP3, Homo sapiens, UniProt P42574)
# DRD3: D(3) dopamine receptor (DRD3, Homo sapiens, UniProt P35462)
# PPARG: Peroxisome proliferator-activated receptor gamma (PPARG, Homo sapiens, UniProt P37231)
# CA12: Carbonic anhydrase 12 (CA12, Homo sapiens, UniProt O43570)
# SLC6A3: Sodium-dependent dopamine transporter (SLC6A3, Homo sapiens, UniProt Q01959)
SMILES,target,assay,conditions,Ki
O=c1c(O)c(-c2cc(O)c(O)c(O)c2)oc2cc(O)cc(O)c12,CASP3,"enzyme activity, inhibitor, fluorescence",,68.7 µM
CN(CCCCNC(=O)c1ccc2scnc2c1)[C@@H]1Cc2cccc3[nH]c(=O)n(c23)C1,DRD3,"ligand displacement, radioligand",cell membranes,0.427 µM
C=CCc1ccc(O)c(-c2ccc(O)c(CC=C)c2)c1,PPARG,"ligand displacement, TR-FRET",,2 µM
O=C1c2ccccc2CCCN1CCCCN1CCN(c2ccccn2)CC1,DRD3,"ligand displacement, radioligand",,0.003 µM
NS(=O)(=O)c1ccc(-n2nccc2-c2ccc(N3CCOCC3)cc2)cc1,CA12,"enzyme activity, inhibitor, stopped-flow",,0.344 µM
CC(C)(COP(=O)(O)OP(=O)(O)OC[C@H]1O[C@@H](n2cnc3c(N)ncnc32)[C@H](O)[C@@H]1OP(=O)(O)O)[C@@H](O)C(=O)NCCC(=O)NCCS,"Histone acetyltransferase type B catalytic subunit (Homo sapiens, UniProt O14929)","enzyme activity, inhibitor, radiometric",,41.5 µM
O=c1c(O)c(-c2ccc(O)c(O)c2)oc2cc(O)cc(O)c12,CASP3,"enzyme activity, inhibitor, fluorescence",,96.4 µM
CN(CCOc1ccc(CC2SC(=O)N(CC(=O)OC(C)(C)C)C2=O)cc1)c1ccccn1 (stereo not shown),PPARG,"ligand displacement, TR-FRET",,0.103 µM
CCCC[C@H](NC(=O)[C@H](C)c1c(C)[nH]c2ccc(O)cc12)c1ncc(-c2cc3ccccc3nc2OC)[nH]1,"Prostaglandin F2-alpha receptor (PTGFR, Homo sapiens, UniProt P43088)",cell-free assay,,8.98 µM
CN1CCN(c2ccc(-c3ccnn3-c3ccc(S(N)(=O)=O)cc3)cc2)CC1,CA12,"enzyme activity, inhibitor, stopped-flow",,0.404 µM
CC1Cc2ccccc2N1C(=O)c1nc2ccccc2s1 (stereo not shown),DRD3,"ligand displacement, radioligand",cell membranes,14.4 µM
COc1cccc(CCC2=NCCN2CCc2ccccc2)c1,DRD3,"ligand displacement, radioligand",,> 10 µM
OC[C@@]12C[C@@H]1[C@@H](n1cnc3c(NC(C4CCCC4)C4CCCC4)nc(Cl)cc31)[C@H](O)[C@@H]2O,SLC6A3,"cell-free assay, radioligand",,3.9 µM
Cc1nc2cc(OCCCCN3CCN(c4cccc(Cl)c4Cl)CC3)ccc2s1,SLC6A3,"ligand displacement, radioligand",,0.69 µM
CCN(CC)c1ccc(C2Nc3ccc(C(=O)c4ccccc4)cc3NC3=C2C(=O)CC(C)(C)C3)cc1 (stereo not shown),SLC6A3,"cell-free assay, radioligand",,> 10 µM
CC1Cc2ccccc2N1C(=O)NCCCCN(C)[C@@H]1Cc2cccc3[nH]c(=O)n(c23)C1 (mixture of isomers),DRD3,"ligand displacement, radioligand",cell membranes,0.139 µM
CC(C)c1nc2cc(OCCCCN3CCN(c4cccc5c4OCCO5)CC3)ccc2s1,SLC6A3,"ligand displacement, radioligand",,2.5 µM
c1ccc(CCC2=NCCN2CCc2ccccc2)cc1,DRD3,"ligand displacement, radioligand",,> 10 µM
CN(CC[C@@H]1C[C@H]1CNC(=O)c1cc2ccccc2[nH]1)[C@@H]1Cc2cccc3[nH]c(=O)n(c23)C1,DRD3,"ligand displacement, radioligand",cell membranes,0.398 µM
